The source of these data is ChEMBL document CHEMBL1671655, “Anidulafungin is fungicidal and exerts a variety of postantifungal effects against Candida albicans, C. glabrata, C. parapsilosis, and C. krusei isolates” (2009).

Structures are written as SMILES. In brackets after ≈: the same amount, converted by molar mass. Activity calls are given as the source filed them. The rule behind the calls is not given here. Starred links: 1 amine or outer side, 2 acyl side, 3 side chain; linkers in the order of their positions; H or OH if unused. Positions of bridges follow the written chain, without caps; N, C: chain ends. Non-standard residues stand in square brackets, D forms with d. Residues, ends and D or L forms follow the SMILES beside them. *: point of attachment. pTerphenylCO(4''-OnC5H11) = CCCCCOc1ccc(-c2ccc(-c3ccc(C(=O)*)cc3)cc2)cc1; Orn(4R-OH,5R-OH) = O=C([C@H](C[C@@H](O)[C@@H](O)N[*:3])N[*:1])[*:2]; hTyr(3S-OH,4S-OH) = N[C@H](C(=O)O)[C@H](O)[C@@H](O)c1ccc(O)cc1; Pro(3S-OH,4S-Me) = C[C@H]1CN[C@H](C(=O)O)[C@H]1O; Hyp = O=C(O)[C@@H]1C[C@@H](O)CN1

The test system of assay [1] is Pichia kudriavzevii. Put plainly: Fungicidal activity against Candida krusei isolate 1 assessed as log reduction in bacterial count at MIC after 48 hrs by time-kill analysis. The assay is classed as functional. The settings on record: isolate 1, 48 h. The gist of the method: (§1)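 Isolates subcultured twice on SDA, suspended to 0.5 McFarland, giving ~1 x 10^5 to 5 x 10^5 CFU/ml in MOPS-buffered RPMI 1640 (pH 7.0) with or without drug at multiples of MIC (MIC by CLSI M27-A3). Tubes shaken at 35°C with continuous drug. Sampled at 0–48 h, diluted 10-fold and plated on SDA; CFU counted after 48 h at 35°C. Run twice per isolate; means.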

In assay [2] the test system is Candida albicans. The experiment in a line: Fungicidal activity against Candida albicans ATCC 90028 assessed as log reduction in bacterial count at 16 times MIC after drug exposure for 1 hr followed by washout measured after 48 hrs in the absence of drug by PAFE study. The assay is classed as functional. A digest of the protocol: (§2)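 Inoculum of about 1 x 10^5 to 5 x 10^5 CFU/ml in MOPS-buffered RPMI (pH 7.0), shaken at 35°C and exposed to drug for 1 h. Cells then washed and centrifuged three times and resuspended in drug-free warm RPMI. Samples plated on SDA at 0, 2, 4, 8, 12, 24 and 48 h, with CFU counted after 48 h at 35°C. Run twice per isolate; values are means.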

Assay [3] concerns Candida parapsilosis. The experiment in a line: Increase in susceptibility to calcofluor white in Candida parapsilosis isolate A assessed as cell wall damage at MIC after 1 hr relative to control. It is filed as functional, organism-based. A digest of the protocol: (§3)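 Candida given a 1-h anidulafungin pulse in MOPS-buffered RPMI 1640 (pH 7.0) at 35°C, washed three times by centrifugation, and regrown drug-free. Cells collected 8 h later, grown in YPD with 1% glucose to exponential phase, and set to OD599 0.1. Undiluted culture and 10-fold dilutions (4 µl) spotted on YPD plates with calcofluor white, then 30°C for 72 h. Triplicate; compared with no-drug cells.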

Assay [4] deals with Candida parapsilosis. Put plainly: Fungicidal activity against Candida parapsilosis isolate 1 assessed as log reduction in bacterial count at 4 times MIC after 48 hrs by time-kill analysis. The settings on record: Lodderomyces parapsilosis, isolate 1, 48 h. It is filed as functional. The gist of the method: as §1
Assay [5] relates to Pichia kudriavzevii. Put plainly: Increase in susceptibility to calcofluor white in Candida krusei isolate ATCC 6258 assessed as cell wall damage at MIC after 1 hr relative to control. The assay is classed as functional, organism-based. The gist of the method: as §3
Assay [6] has as its system Candida parapsilosis. Put plainly: Fungicidal activity against Candida parapsilosis isolate A assessed as log reduction in bacterial count at 16 times MIC after drug exposure for 1 hr followed by washout measured after 48 hrs in the absence of drug by PAFE study. It is filed as functional. The following applies: Lodderomyces parapsilosis. A digest of the protocol:
(§4)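 Inoculum about 1 x 10^5 to 5 x 10^5 CFU/ml in RPMI 1640 (MOPS, pH 7.0) with drug, shaken at 35°C for 1 h. Cells were then washed and centrifuged at 1,400 x g for 10 min (3 cycles) and resuspended in warm drug-free RPMI. Samples plated on SDA at 0, 2, 4, 8, 12, 24 and 48 h; CFU counted after 48 h at 35°C. Run twice per isolate; means.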

Assay [7] concerns Candida parapsilosis. Put plainly: Antifungal activity against Candida parapsilosis isolate A assessed as time period for bacterial growth inhibition at 4 times MIC after 1 hr drug exposure. It is filed as functional. A digest of the protocol: as §2
Assay [8] concerns Nakaseomyces glabratus. The experiment in a line: Antifungal activity against Candida glabrata isolate 1 assessed as time period for bacterial growth inhibition at 4 times MIC after 1 hr drug exposure. It is filed as functional. A digest of the protocol: as §2
For assay [9], the system named is Candida parapsilosis. The experiment in a line: Antifungal activity against Candida parapsilosis isolate A coincubated with mouse J774 macrophages assessed as macrophage induced bacterial cell killing at 4 times MIC (reference value: 19 +/- 9 %). The assay is classed as functional.
The subject of assay [10] is Candida parapsilosis. Put plainly: Antifungal activity against Candida parapsilosis isolate 1 by CLSI M27-A3 broth microdilution method. It is filed as functional. The following applies: Lodderomyces parapsilosis. A digest of the protocol: (§5)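 CLSI M27-A3 broth microdilution in RPMI 1640 buffered to pH 7.0 with MOPS. Starting inoculum 0.5 x 10^3 to 2.5 x 10^3 cells/ml, incubated at 35°C. MIC read as the lowest concentration giving >50% growth reduction versus control. Each isolate tested on at least three occasions.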

Assay [11] deals with Candida albicans. The experiment in a line: Increase in susceptibility to calcofluor white in Candida albicans ATCC 90028 assessed as cell wall damage at 4 times MIC after 1 hr relative to control. It is filed as functional, organism-based. A digest of the protocol: (§6)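 Cells recovered 8 h after a 1-h drug exposure were grown to exponential phase in YPD with 1% glucose and adjusted to OD599 0.1. Undiluted and 10-fold serially diluted cultures were spotted onto YPD plates containing calcofluor white, then incubated at 30°C for 72 h. Growth compared with no-drug control cells; triplicate.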

Assay [12] deals with Candida albicans. Put plainly: Inhibition of Candida albicans isolate 1 adherence to human buccal epithelial cells at 4 times MIC after 1 hr by adherence assay relative to control. It is filed as functional, Epithelial cell. A digest of the protocol:
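Candida collected 8 h after a 1-h 4x MIC pulse and washout were grown on SDA for 24 h at 35°C. Buccal epithelial cells were pooled from three donors and washed in PBS. Cells (1 x 10^5/ml) were mixed 1:1 by volume with Candida (1 x 10^6/ml) and shaken 1 h at 37°C. Mixtures were filtered, washed, and Gram-stained, and Candida were counted per 100 epithelial cells. Run in duplicate on ≥2 occasions; Student's t test against unexposed controls.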

Assay [13] concerns Nakaseomyces glabratus. The experiment in a line: Increase in susceptibility to calcofluor white in Candida glabrata isolate 3 assessed as cell wall damage at 4 times MIC after 1 hr relative to control. The assay is classed as functional, organism-based. The gist of the method: as §6
The test system of assay [14] is Pichia kudriavzevii. Put plainly: Increase in susceptibility to SDS in Candida krusei isolate ATCC 6258 assessed as cell wall damage at 4 times MIC after 1 hr relative to control. It is filed as functional, organism-based. A digest of the protocol:
(§7)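 Cells recovered 8 h after a 1-h drug exposure were grown in YPD with 1% glucose to exponential phase and adjusted to OD599 0.1. Undiluted culture and 10-fold serial dilutions were spotted onto YPD plates containing SDS (0.01 to 0.04%), then incubated 72 h at 30°C. Growth compared with unexposed control cells; triplicate.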

Assay [15] relates to Candida albicans. The experiment in a line: Fungicidal activity against Candida albicans isolate 1 assessed as log reduction in bacterial count at MIC after 48 hrs by time-kill analysis. The assay is classed as functional. The settings on record: isolate 1, 48 h. A digest of the protocol: as §1
For assay [16], the system named is Nakaseomyces glabratus. The experiment in a line: Antifungal activity against Candida glabrata assessed as time period for bacterial regrowth inhibition after 1 hr drug exposure. It is filed as functional.
The subject of assay [17] is Pichia kudriavzevii. Put plainly: Antifungal activity against Candida krusei isolate 1 by CLSI M27-A3 broth microdilution method. It is filed as functional. The gist of the method: as §5
Background: In broth dilution the organism is exposed to a series of concentrations in liquid medium.

In assay [18] the test system is Candida parapsilosis. The experiment in a line: Fungicidal activity against Candida parapsilosis isolate 1 assessed as log reduction in bacterial count at 4 times MIC after drug exposure for 1 hr followed by washout measured after 48 hrs in the absence of drug by PAFE study. It is filed as functional. The settings on record: Lodderomyces parapsilosis. The gist of the method:
as §4

Assay [19] deals with Candida parapsilosis. Put plainly: Increase in susceptibility to SDS in Candida parapsilosis isolate A assessed as cell wall damage at 16 times MIC after 1 hr relative to control. It is filed as functional, organism-based. A digest of the protocol: as §7
The subject of assay [20] is Nakaseomyces glabratus. Put plainly: Fungicidal activity against Candida glabrata isolate 1 assessed as log reduction in bacterial count at 16 times MIC after 48 hrs by time-kill analysis. It is filed as functional. The following applies: isolate 1, 48 h. A digest of the protocol: as §1
For assay [21], the system named is Pichia kudriavzevii. The experiment in a line: Fungicidal activity against Candida krusei isolate 1 assessed as log reduction in bacterial count at 4 times MIC after 48 hrs by time-kill analysis. It is filed as functional. The following applies: isolate 1, 48 h. The gist of the method:
as §1

Assay [22] has as its system Candida parapsilosis. Put plainly: Increase in susceptibility to SDS in Candida parapsilosis isolate A assessed as cell wall damage at MIC after 1 hr relative to control. The assay is classed as functional, organism-based. A digest of the protocol: as §7
Assay [23] relates to Candida parapsilosis. The experiment in a line: Increase in susceptibility to calcofluor white in Candida parapsilosis isolate A assessed as cell wall damage at 16 times MIC after 1 hr relative to control. The assay is classed as functional, organism-based. The gist of the method: as §3

On to `CCCCCOc1ccc(-c2ccc(-c3ccc(C(=O)N[C@H]4C[C@@H](O)[C@@H](O)NC(=O)[C@@H]5[C@@H](O)[C@@H](C)CN5C(=O)[C@H]([C@@H](C)O)NC(=O)[C@H]([C@H](O)[C@@H](O)c5ccc(O)cc5)NC(=O)[C@@H]5C[C@@H](O)CN5C(=O)[C@H]([C@@H](C)O)NC4=O)cc3)cc2)cc1` [ANIDULAFUNGIN] ({pTerphenylCO(4''-OnC5H11)}-[Orn(4R-OH,5R-OH)]T[Hyp][hTyr(3S-OH,4S-OH)]T[Pro(3S-OH,4S-Me)]; lactam 1-C), for which the log reduction in the assay with Pichia kudriavzevii [1] was found to be 1.74 log CFU/ml; with Candida albicans [2], 2.14; in the assay on Candida parapsilosis [4], 3.07 log CFU/ml; in the assay on Candida parapsilosis [6] it was 3.47; in the assay on Candida albicans [15], 1.15 log CFU/ml; with Candida parapsilosis [18], 2.46. In addition, the results for the log reduction in the assay with Nakaseomyces glabratus [20] and with Pichia kudriavzevii [21] were 3.44 log CFU/ml and 2.29 log CFU/ml, respectively. In addition, the result with Candida parapsilosis [3], in the assay on Pichia kudriavzevii [5], with Candida albicans [11], with Nakaseomyces glabratus [13], with Pichia kudriavzevii [14] and in the assay on Candida parapsilosis [19] was Active. Also, the outcome in the assay with Candida parapsilosis [22] and in the assay on Candida parapsilosis [23] was Active. Also, the Time with Candida parapsilosis [7] was 8 h; in the assay on Nakaseomyces glabratus [8], 8 h; in the assay with Nakaseomyces glabratus [16], “>=12 hr”. Besides, the “inhibition (INH)” value in the assay on Candida parapsilosis [9] came to 42%; in the assay on Candida albicans [12], 58%. Further, the MIC against Candida parapsilosis [10] was determined as 2 µg/mL (≈ 1.75 µM); against Pichia kudriavzevii [17] it was 0.03 µg/mL (≈ 0.0263 µM).

For orientation: MIC means the least concentration at which growth counts as inhibited.
